Hits are enriched below; roughly 3.7% of the tested compounds scored in any of these assays.
KCNK9 inh = human KCNK9 channel inhibition. Q9NPC2. HEK293 KCNK9, FluxOR thallium flux fluorescence; active compounds read low. B-score at 10 µM. 310,000 tested, 1.2% active. AID 488922;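 active means ratio B-score over 3 SD below the library mean, with starting fluorescence within 5 SD of its mean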;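 further: negative B-score means less thallium flux so channel inhibition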
KCNQ1 pot = potentiates or activates the human KCNQ1 potassium channel; CHO-K1 KCNQ1, thallium flux FluxOR fluorescence; active compounds read high; B-score at 10 µM; 310,000 tested, 0.35% active; AID 2648;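 active means fluorescence ratio B-score, a plate-corrected score, at least three library SD, with initial intensity B-score within 5 SD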
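assay system = KCNQ1-transfected CHO-K1 cells | medium = assay buffer with matched DMSO | probe or stimulus = depolarizing K+/Tl+ stimulus, K2SO4 and Tl2SO4 each 12.5 mM in 5x stock | dosing = single dose | incubation = dye 90 min, compound 20 min, room temperature | detection = kinetic FluxOR fluorescence, 10 s baseline plus 110 s post-stimulus | evaluation = ratio B score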
Kir21 inh = inhibitors of mouse Kir2.1 inward-rectifier potassium channel. P35561. HEK293-Kir2.1, FluxOR thallium flux fluorescence; active compounds read low. B-score at 10 µM. 310,000 tested, 0.85% active;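 active means fluorescence ratio B-score at or below minus 3 SD of library scores, with starting-brightness B-score within 2 SD, cut at about -4.2 in these data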;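 further: channel flux triggered by added potassium and thallium sulfate stimulus; B-score of peak minus minimum fluorescence over baseline after thallium stimulus; more negative B-score means stronger Kir2.1 block with less thallium influx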
Target sequence (P35561 whole entry, looked up): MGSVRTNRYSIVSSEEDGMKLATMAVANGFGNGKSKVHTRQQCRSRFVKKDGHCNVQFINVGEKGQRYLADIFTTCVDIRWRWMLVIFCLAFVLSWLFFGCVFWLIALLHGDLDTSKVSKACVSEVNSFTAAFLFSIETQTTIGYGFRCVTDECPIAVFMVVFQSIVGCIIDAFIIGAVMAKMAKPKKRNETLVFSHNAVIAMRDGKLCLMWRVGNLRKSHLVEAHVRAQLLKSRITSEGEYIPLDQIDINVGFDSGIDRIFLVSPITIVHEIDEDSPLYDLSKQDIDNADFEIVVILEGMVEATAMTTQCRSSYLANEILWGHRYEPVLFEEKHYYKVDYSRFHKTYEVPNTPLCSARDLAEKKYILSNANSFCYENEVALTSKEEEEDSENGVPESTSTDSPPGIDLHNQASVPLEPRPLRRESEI
hERG protect = hERG (human) protection from proarrhythmic block. Q12809. AID 1511. activation (rescue from dofetilide block), less the hit threshold, % at 10 µM. CHO-hERG, FluxOR thallium flux, dofetilide IC70 present. 310,000 tested, 0.51% active;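 active means activation above the mean of controls blocked by dofetilide plus 5 SD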;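 further: thallium influx through hERG after potassium depolarization seen as dye fluorescence rise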
KCNK3 block = human KCNK3 channel inhibition, primary screen. O14649. CHO-KCNK3 thallium flux, FluxOR fluorescence; active compounds read low. B-score at 10 µM. 340,000 tested, 0.84% active. AID 602410;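 active means B-score under library mean minus 4 SD, starting fluorescence ratio at most library mean plus 5 SD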;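 further: more negative B-score means stronger inhibition of thallium flux through KCNK3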
KCNQ1 inh = inhibitors of human KCNQ1 potassium channel | P51787 | CHO-K1 KCNQ1, FluxOR thallium flux fluorescence; active compounds read high | B-score at 10 µM | 310,000 tested, 1.3% active | AID 2642;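 active means compounds whose thallium flux B-score, printed positive for inhibition, exceeds three library SD while starting fluorescence stays within three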;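 further: channel opened by potassium depolarization with thallium stimulus after 20 min compound exposure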
KCNK3 inh conf = human KCNK3 channel inhibition, confirmation assay; ratio percent of control, % at 10 µM; 2,400 tested, 99% active; shares compounds with KCNK3 block; CHO-KCNK3 thallium flux, FluxOR fluorescence; 0% buffer, 100% carvedilol maximal block;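 active means ratio percent of control, averaged over triplicates, above buffer control mean plus 5 SD, cut at about 64% in these data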;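 further: ratio is the fluorescence rise from min to max over baseline after thallium stimulus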
KCNK3 noninduced = KCNK3 inhibitor counter-screen hit in non-induced cells; thallium flux ratio (lower = more inhibition) at 10 µM; AID 651747; shares compounds with KCNK3 block; 2,400 tested, 40% active; non-induced KCNK3 parental cells, FluxOR thallium flux; active compounds read low;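 active means thallium flux ratio, averaged over three wells, more than 5 SD below the buffer control mean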;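 further: host cells are CHO cells without KCNK3 induction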
Numbers stand for hits; n = inactive; x = no result given.

SMILES	KCNK9 inh	KCNQ1 pot	Kir21 inh	hERG protect	KCNK3 block	KCNQ1 inh	KCNK3 inh conf	KCNK3 noninduced
Cc1c(C(=O)N(C)Cc2ccccc2)oc2c(Cl)cccc12	n	n	n	n	-11.1	n	110.3	n
Cc1nn2c(NC(C)C)c3c(nc2c1-c1ccccc1)CCC3	n	n	n	n	-8.9	n	94	n
Cc1ccnc2nc(C(=O)OC(C)C(=O)NCc3ccccc3)nn12 (stereo not drawn)	x	x	x	x	n	x	x	x
COc1cccc(-c2ocnc2C(=O)Nc2ccc(N3CCOCC3)cc2N2CCOCC2)c1	n	n	n	n	n	n	x	x
Cn1cnnc1SCC(=O)Nc1ccc(OC(F)F)cc1	n	n	n	n	n	n	x	x
CCN(CC)S(=O)(=O)c1ccc(N2CCCCC2)c(NC(=O)C2CCN(C(=O)c3ccc(F)cc3)CC2)c1	n	n	n	n	n	n	x	x
Cc1noc(C)c1CSc1nnc(-c2ccccc2)n1N	n	n	n	n	n	n	x	x
Cc1ccc(NC(=O)c2c(C(F)(F)F)nn(C)c2SCc2ccc(Cl)cc2)cc1C	n	n	n	n	-10	n	110	0.16
CCOC(=O)N(O)c1ccc(C=Cc2ccccc2)cc1	x	x	x	x	n	x	x	x
Cc1ccc(C)c(NC(=O)c2nc(-c3ccccc3)n(-c3ccccc3)n2)c1	n	n	n	n	n	n	x	x
COc1cc(OC)nc(NC(=O)NS(=O)(=O)c2ccc(F)cc2)n1	n	n	n	n	n	n	x	x
N#Cc1nc(-c2ccco2)oc1N1CCN(c2ccccc2)CC1	n	n	n	n	-10.6	n	119.0	n
O=C(c1ccccc1)c1nn(-c2cccc(Cl)c2)c2nc(-c3ccccc3)cc(=O)n12	n	n	n	n	-20.5	n	118.0	0.152
COc1cccc(NC(=O)CN(C)C(=O)c2cc(-c3cccc(Br)c3)nc3ccccc23)c1	n	n	n	n	-13.7	n	128.0	n
C[n+]1c(/C=C/c2ccc(O)cc2)ccc2ccccc21	n	n	n	n	n	n	x	x
CC(=O)c1sc(NC(=O)c2oc3ccc(F)cc3c2C)nc1C	x	x	x	x	n	x	x	x
O=C(Nc1cccc(NC(=O)c2cccs2)c1)c1cccnc1	n	n	n	n	-9.26	n	89.0	n
CCOC(=O)CSc1nc2c(c(-c3ccc(C)o3)c1C#N)CCCC2	n	n	n	n	-9.32	n	97.7	n
O=S(=O)(c1ccccc1)C1(C2CC(c3ccccc3)=NO2)CC(O)C1 (stereo not drawn)	n	n	n	n	n	n	x	x
CCC(C)c1ccc(NC(=O)C2CC3CCC2C3)cc1 (stereo not drawn)	-6.6	n	n	n	-9.4	n	116	n
Nc1cc(=O)[nH]c(SCC(=O)N2CCN(S(=O)(=O)c3ccc4ccccc4c3)CC2)n1	n	n	n	n	n	n	x	x
Cc1ccc(OC(=O)c2cccc(S(=O)(=O)N3CCCC3)c2)c(-n2nc3ccccc3n2)c1	n	n	n	n	-9.3	n	110	n
CCOC(=O)c1c(C)n(C)c2ccc(O)c(CN3CCC(C)CC3)c12	n	n	n	n	n	n	x	x
N#C/C(=C/c1ccc(-c2ccc([N+](=O)[O-])cc2)o1)c1nnc(N2CCOCC2)n1-c1ccccc1	x	x	x	x	n	x	x	x
CCN(CC)c1nc(-c2ccccc2)nc2ccccc12	n	n	n	n	-9.51	n	129.0	n
SMILES	KCNK9 inh	KCNQ1 pot	Kir21 inh	hERG protect	KCNK3 block	KCNQ1 inh	KCNK3 inh conf	KCNK3 noninduced
CCNNC(=O)C(O)(Cc1ccccc1)Cc1ccccc1	n	n	n	n	n	n	x	x
CC(=O)Oc1ccc(C(=O)Nc2cccc(-c3nnc(-c4ccco4)o3)c2)cc1	n	n	n	n	-9.33	n	85.3	n
CCN1N=C(c2ccccc2)Cn2c1nc1ccccc12	n	n	n	n	-9.35	n	87.7	n
Cc1ccc(N=C2NC(=O)CS2)cc1C	n	n	n	n	n	n	x	x
CCOc1ccccc1NC(=O)C(NCCc1ccc(OC)cc1)c1ccccc1 (stereo not drawn)	n	n	n	n	-10.1	6	132.0	0.129
CCOC(=O)c1sc(NC(=O)C(CC)OC(=O)C(CC(C)C)NC(=O)c2ccccc2)nc1C (stereo not drawn)	n	n	n	n	-10.6	n	108.0	n
O=C(Cc1c(F)cccc1Cl)N(Cc1ccccc1)c1ccccn1	n	n	n	n	n	n	x	x
CN(C)Cc1c(O)ccc2[nH]cnc12	n	n	n	n	-10.3	n	79.7	n
CCN(CC(=O)Nc1ccccc1C(F)(F)F)C(=O)c1ccccc1Sc1ccccc1C#N	x	x	x	x	n	x	x	x
CCC1Cc2c(nc(N)c3c(N)nc(N4CCCCC4)c(C#N)c23)O1 (stereo not drawn)	n	n	n	n	-9.6	n	97	n
Cc1ccc(S(=O)(=O)c2c(C)cc(C)nc2Cl)cc1	n	n	n	n	n	n	x	x
Fc1ccc(-c2cnc(-c3cccs3)o2)cc1	n	n	n	n	-9.6	n	93	0.15
Cc1cc(C)c(C#N)c(SCC(=O)Nc2nonc2N)n1	n	n	n	n	n	n	x	x
O=C(N/N=C/c1ccc[nH]1)c1ccccc1O	n	n	n	n	-9.01	n	81.3	n
O=C1OC[C@H](Cc2ccc3c(c2)OCO3)/C1=C\c1ccc2c(c1)OCO2	n	n	n	n	-9.73	n	133.3	n
O=C(O)c1ccc(S(=O)(=O)N(CCc2ccccc2)Cc2ccc(Cl)cc2)cc1	n	n	n	n	n	n	x	x
CCCCn1nc(NC(=O)c2cccs2)c2cc3ccccc3nc21	n	n	n	n	-9.53	n	117.7	0.14
CCN(Cc1ccccc1)C(=O)c1cc2c(=O)oc3ccc(C)cc3c2s1	n	n	n	n	-8.9	6	111	0.12
CC(=O)Nc1cc(-c2nn3c(C)nnc3s2)ccc1C	n	n	n	n	n	n	x	x
O=C(N/N=C/c1c[nH]c2ccccc12)c1ccn(Cc2ccc(Cl)cc2)n1	n	n	n	n	-11	n	98	0.15

Assay outcomes deposited in PubChem BioAssay by Johns Hopkins Ion Channel Center.
